Legend:
Assay type in all cases: cell-based
RAW 264.7 cells = assay: WST1 cell viability assay; conditions: concentrations up to 100 μM
How it was run: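 Viability was read at every concentration tested in the NO assay, in RAW 264.7 cells given 20 ng/mL LPS plus a range of test compound concentrations. LC50 was taken as the concentration giving 50% cell viability. Test compound purity was above 95% by 1H NMR.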

[1] = test system: NF-κB activation through TLR3 in HEK 293T cells; assay: SEAP reporter assay, Poly I:C; conditions: 2.5 μg/mL Poly I:C, concentrations up to 100 μM
TNF-α in RAW 264.7 cells = assay: TNF-α ELISA; conditions: supernatant from nitric oxide plates
[2] = test system: NF-κB signaling through tumor necrosis factor receptor (TNFR) in HEK 293T cells; assay: SEAP reporter assay, TNF-α; conditions: 50 ng/mL TNF-α
[3] = test system: iNOS (NOS2) mRNA in RAW 264.7 cells; assay: Quantitative RT-PCR of iNOS mRNA, LPS; conditions: 20 ng/mL LPS, 20 h, maximal decrease over tested concentrations
How it was run: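 Quantitative real-time PCR for iNOS mRNA in RAW 264.7 cells co-incubated with 20 ng/mL LPS and a range of test compound concentrations for 20 h. Values expressed as fold change, with ligand-induced cells set to 1. Three biological replicates, each in technical duplicate, were averaged, with standard deviation as error.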

[4] = test system: NF-κB activation through TLR4 in HEK 293T cells; assay: SEAP reporter assay, LPS; conditions: 20 ng/mL LPS, concentrations up to 100 μM
[5] = test system: iNOS protein in RAW 264.7 cells; assay: Western blot of iNOS protein; conditions: 20 ng/mL LPS, normalized to GAPDH

With CC(C)(C)OC(=O)N(Cc1ccco1)C(=O)c1ccc(CN2C(=O)c3ccccc3S2(=O)=O)cc1 [compound 103, tert-butyl N-(furan-2-ylmethyl)-N-{4-[(1,1,3-trioxo-2,3-dihydro-1λ^6,2-benzothiazol-2-yl)methyl]benzoyl}carbamate] the cytotoxicity (RAW 264.7 cells) was “no cytotoxicity”, the “NF-κB activation (SEAP)” value [1] was “did not down-regulate NF-κB activation” and the TNF-α cytokine levels (TNF-α in RAW 264.7 cells) was “no change in TNF-α cytokine levels”. For the same molecule, the “NF-κB signaling (SEAP)” value [2] was “unaffected”, the “decrease of iNOS mRNA” value [3] was “up to 67%” and the “NF-κB activation (SEAP)” value [4] was “did not down-regulate NF-κB activation”. The iNOS protein expression [5] was “reduces iNOS protein expression in a dose-dependent fashion”.

Source: publication PMC4079330 (Journal of Medicinal Chemistry, 2014)
